Results published in publication PMC10042892 (Clinical Pharmacokinetics, 2023).
Read-outs that look alike come from different tables or passages of the source. Each block holds one compound with its values, some of them ahead of it.

Experiments:
[1] = system: patients with advanced breast cancer; assay: Patient subgroup safety analysis by renal function; format: in vivo, human; conditions: for AEs leading to discontinuations / Dose modifications owing to renal toxicity / Incidence of thrombocytopenia / On-treatment deaths / QT interval prolongation events: ribociclib group
Method in brief: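 Safety by renal function group in X2107, MONALEESA-2, MONALEESA-3 and MONALEESA-7 (NSAI only). Starting dose 600 mg, 3 weeks on/1 week off. Drug-related AEs were managed by reducing to 400 or 200 mg. Patients with severe RI were excluded from these studies.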

plasma protein = conditions: cited from earlier work
[2] = format: in vivo, human; conditions: for Increase in AUCinf compared with normal renal function / Increase in Cmax compared with normal renal function: single 400-mg dose; for Exposure of metabolite higher compared with normal renal function: single 400-mg dose of ribociclib
[3] = cited from earlier work
non-cancer subjects = assay: Study A2116: safety; format: in vivo, human; conditions: single 400-mg dose
Method in brief: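 Phase I, open-label, multicenter, parallel-group, two-part study. Single oral 400-mg dose in non-cancer subjects with varying renal impairment vs matched normal-function subjects. Part I enrolled normal function, severe RI and ESRD not on dialysis.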

[4] = cited from earlier work; remark: listed apart in the source
[5] = system: patients with advanced breast cancer; assay: Patient subgroup efficacy analysis; format: in vivo, human; conditions: for PFS HR (95% CI) RIB vs PBO: Cox proportional-hazards model stratified by study; for Median PFS (95% CI): Kaplan–Meier, local investigator's assessment
Method in brief: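 Pooled data: MONALEESA-2 (full analysis set), MONALEESA-3 (first-line patients) and MONALEESA-7 (NSAI only). Starting dose 600 mg, 3 weeks on/1 week off. Severe RI was excluded. PFS by local investigator assessment. Median PFS by Kaplan–Meier; hazard ratio from a Cox proportional-hazards model stratified by study.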

[6] = baseline eGFR as a continuous covariate; patients; cited from earlier work
[7] = cited from earlier work; remark: listed apart in the source
[8] = pharmacokinetic data; cited from earlier work
[9] = cited from earlier work; remark: listed apart in the source
[10] = Subgroup analysis for letrozole PK by renal function; format: in vivo, human; conditions: X2107 and MONALEESA-7, no moderate RI available, data on file

SMILES: CN(C)C(=O)c1cc2cnc(Nc3ccc(N4CCNCC4)cn3)nc2n1C1CCCC1 [ribociclib]
Median time to the first dose reduction ([1]; across renal function cohorts, patients with dose reductions): 12.0–12.9 weeks
AEs of torsade de pointes ([1]; patients with ABC): No AEs of torsade de pointes were reported
Median time to first occurrence of QTcF value > 480 ms and an increase from baseline of >60 ms ([1]; patients with ABC): 15 days
AEs leading to discontinuations ([1]; mild RI): 16.0%
Dose modifications owing to renal toxicity ([1]; mild RI): 2.5%
Incidence of thrombocytopenia ([1]; mild RI): 11.0%
On-treatment deaths ([1]; mild RI): 1.3%
QT interval prolongation events ([1]; mild RI): 10.3%
AEs leading to discontinuations ([1]; moderate RI): 25.4%
Dose modifications owing to renal toxicity ([1]; moderate RI): 3.8%
Incidence of thrombocytopenia ([1]; moderate RI): 13.8%
On-treatment deaths ([1]; moderate RI): 5.4%
QT interval prolongation events ([1]; moderate RI): 10.0%
AEs leading to discontinuations ([1]; normal function): 10.1%
Dose modifications owing to renal toxicity ([1]; normal renal function): 0.7%
Incidence of thrombocytopenia ([1]; normal renal function): 7.0%
On-treatment deaths ([1]; normal renal function): 1.4%
QT interval prolongation events ([1]; normal renal function): 6.4%
Protein binding (plasma protein): 70%
Ae0-144h Geo-mean (amount excreted into the urine from time 0 to 144 h) ([2]; ESRD, N = 3, single oral dose of ribociclib at 400 mg, Part I and II): 8.11 mg
Renal clearance as share of the apparent clearance ([2]; Study A2116): around 5%
Increase in AUCinf compared with normal renal function ([2]; mild RI): 62%
Increase in Cmax compared with normal renal function ([2]; mild RI): 80%
Increase in AUCinf compared with normal renal function ([2]; moderate RI): 94%
Increase in Cmax compared with normal renal function ([2]; moderate RI): 79%
Increase in AUCinf compared with normal renal function ([2]; severe RI): 167%
Increase in Cmax compared with normal renal function ([2]; severe RI): 130%
Mean effective half-life ([3]; at 600 mg): 33 to 54 h
Oral clearance in patients with cancer versus non-cancer subjects [3]: generally lower oral clearance
Dose proportionality of exposure ([3]; dose range of 50–1200 mg): slightly over-proportional increases in exposure
Time to maximum observed plasma drug concentration ([3]; previous PK analyses): 1 to 5 h
Subjects with at least one AE (non-cancer subjects; all cohorts): 31.6%
Subjects with treatment-related AEs (non-cancer subjects; all cohorts): 15.8%
Changes from baseline in hematology, chemistry, vital signs, or electrocardiograms (non-cancer subjects; any of the cohorts): No clinically meaningful changes from baseline
Intestinal excretion [4]: ~8%
Renal excretion [4]: around 7%
Contribution of renal clearance, share of overall elimination routes ([4]; human absorption, distribution, metabolism, and excretion study): 7%
Hepatic elimination, share of overall pathways ([4]; in humans): 84%
PFS HR (95% CI) RIB vs PBO ([5]; mild renal impairment): 0.57
Median PFS (95% CI) ([5]; mild renal impairment): 24.8 months
PFS HR (95% CI) RIB vs PBO ([5]; moderate renal impairment): 0.64
Median PFS (95% CI) ([5]; moderate renal impairment): 22.2 months
PFS HR (95% CI) RIB vs PBO ([5]; normal renal function): 0.58
Median PFS (95% CI) ([5]; normal renal function): 23.8 months
Effect of RI on PK in covariate analysis [6]: not affected by RI
Exposure compared with subjects with normal hepatic function ([7]; mild hepatic impairment): similar
Increase in exposure compared with normal hepatic function ([7]; moderate and severe HI): approximately 30%
Maximal increase in exposure ([7]; severe HI): 1.3 fold
Drug–drug interactions with NSAIs (letrozole and anastrozole) or fulvestrant [8]: no drug–drug interactions

Exposure of metabolite higher compared with normal renal function ([2]; mild RI): 32%
Exposure of metabolite higher compared with normal renal function ([2]; moderate RI): 47%
Exposure of metabolite higher compared with normal renal function ([2]; severe RI): 80%
SMILES: CNC(=O)c1cc2cnc(Nc3ccc(N4CCNCC4)cn3)nc2n1C1CCCC1 [LEQ803]
Contribution to the pharmacological activity in vivo [9]: no clinically relevant contribution to the pharmacological activity in vivo

PK between normal renal function and mild RI [10]: comparable PK
SMILES: N#Cc1ccc(C(c2ccc(C#N)cc2)n2cncn2)cc1 [letrozole]
